≈ marks a conversion by molar mass, not a printed value. Calls of active or inactive are those of the source. No cut-off for these calls is given here.
Key:
HCT-116 [1] = assay: Cellular uptake in human HCT116 cells assessed a bright fluorescence light at 5 uM after 1 hr by fluorescence microscopic analysis; type: ADME, cell-based; conditions: hct-116, 1 h
[2] = Chemical stability of the compound in cell-free DMEM culture media assessed as half life by HPLC analysis in presence of FBS; type: physicochemical; conditions: cell-free DMEM culture medium with FBS
How it was run: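 50 μM in FBS-supplemented DMEM, diluted from 10 mM DMSO stock, no ascorbic acid, cell-free, 37 °C and 5% CO₂. Media sampled at time points up to 24 h and stored at −80 °C. Half-life determined by HPLC.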

HS27 = assay: Antiproliferative activity against human HS27 cells after 24 hrs by MTT assay; type: cell-based; conditions: HS27, 24 h
How it was run: (§1)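 Cells seeded at 5 × 10³ per well in complete DMEM and grown 1 day at 37 °C, 5% CO₂. Compounds in DMSO diluted to 0.1–50 μM in medium, no ascorbic acid added. […] Each experiment run in triplicate and repeated three times.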

HCT-116 [3] = assay: Cellular uptake in human HCT116 cells assessed a bright fluorescence light at 5 uM after 12 hrs by fluorescence microscopic analysis; type: ADME, cell-based; conditions: hct-116, 12 h
HCT-116 [4] = assay: Cellular uptake in human HCT116 cells assessed a bright fluorescence light at 5 uM after 12 hr by fluorescence microscopic analysis in presence of […]; type: ADME, cell-based; conditions: hct-116, 12 h
[5] = Chemical stability of the compound in PBS buffer at pH 7.4 assessed as half life by HPLC analysis; type: physicochemical
How it was run: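 Compound at 50 μM in PBS pH 7.4 at 37 °C, no stabilizer. Aliquots taken at 0–360 min and analysed by C-18 reverse-phase HPLC with UV detection at 340 nm and an acetonitrile/0.1% formic acid gradient. Half-life derived from the time course.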

HCT-116 [6] = assay: Cellular uptake in human HCT116 cells assessed a bright fluorescence light at 5 uM after 12 hr by fluorescence microscopic analysis in presence of P-glycoprotein inhibitor verapamil; type: ADME, cell-based; conditions: hct-116, 12 h
[7] = Solubility of the compound in DMEM media assessed as forward light scattering by compound by microplate neplhelometric analysis; type: physicochemical; conditions: DMEM medium
How it was run: (§2)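 Stocks in DMSO diluted to final 5–500 μM in DMEM, with or without FBS, at 1% DMSO. Forward light scattering measured by laser microplate nephelometry; solubility limit taken from the onset of scattering.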

[8] = Aqueous solubility of the compound in PBS assessed as forward light scattering by compound by microplate neplhelometric analysis; type: physicochemical
How it was run: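 Nephelometric solubility. DMSO stocks diluted in PBS (pH 7.4), 1% DMSO final, to 5–500 μM. Forward light scattering read in microplates to find the highest concentration free of scatter.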

[9] = Permeability of the compound measured on donor plate of PAMPA membrane at 50 uM after 5 hrs by HPLC analysis; type: ADME
How it was run: (§3)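 Precoated PVDF PAMPA plate warmed to room temperature for 30 min. Donor held 50 μM compound in PBS with 5% DMSO; acceptor held PBS. Assembly incubated at room temperature for 1 and 5 h. Donor and acceptor aliquots analysed by HPLC; distribution given as percentage of integrated peak area.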

[10] = Permeability of the compound measured on acceptor plate of PAMPA membrane at 50 uM after 5 hrs by HPLC analysis; type: ADME; how it was run: as §3
MCF7 [11] = assay: Antiproliferative activity against human MCF7 cells after 24 hrs by MTT assay; type: functional, cell-based; conditions: MCF7, 24 h; how it was run: as §1
[12] = Permeability of the compound measured on donor plate of PAMPA membrane at 50 uM after 1 hr by HPLC analysis; type: ADME; how it was run: as §3
HCT-116 [13] = assay: Antiproliferative activity against human HCT116 cells after 24 hrs by MTT assay; type: functional, cell-based; conditions: HCT-116, 24 h; how it was run: as §1
DU-145 = assay: Antiproliferative activity against human DU145 cells after 24 hrs by MTT assay; type: functional, cell-based; conditions: DU-145, 24 h; how it was run: as §1
[14] = Chemical stability of the compound in buffer at pH 2 assessed as half life by HPLC analysis; type: physicochemical
How it was run: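 Compound incubated in pH 2.0 buffer without antioxidant stabiliser. Remaining parent followed by HPLC to derive the half-life.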

[15] = Solubility of the compound in cell-free DMEM media assessed as forward light scattering by compound by microplate neplhelometric analysis in presence of FBS; type: physicochemical; conditions: cell-free DMEM medium with FBS; how it was run: as §2
[16] = Permeability of the compound measured on acceptor plate of PAMPA membrane at 50 uM after 1 hr by HPLC analysis; type: ADME; how it was run: as §3
MCF7 [17] = assay: Cellular uptake in human MCF7 cells assessed as formation of quercetin glucuronide in cell lysates at 10 uM after 12 hrs by HPLC-mass spectrophotometric analysis; conditions: mcf7, 12 h
MCF7 [18] = assay: Cell cycle arrest in human MCF7 cells assessed as increase in accumulation at S phase at 50 uM after 14 hrs by propidium iodide staining based flow cytometric analysis relative to untreated control; type: functional
Huh-7 [19] = assay: Cellular uptake in human HuH7 cells assessed as quercetin-sulphate accumulation at 10 uM after 12 hrs by HPLC-mass spectrophotometric analysis; type: ADME, cell-based; conditions: huh-7, 12 h
How it was run: (§4)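 Cells (MCF-7 or Huh-7) seeded at 10⁵ cells/well and grown 24 h (37 °C, 5% CO₂), then exposed to 10 μM compound. Media and washed, trypsinised, sonicated and filtered lysates analysed by HPLC at 1 and 12 h. Peaks collected and identified by MALDI-TOF MS; content given as percentage of integrated HPLC peak area.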

HCT-116 [20] = assay: Antiproliferative activity against human HCT116 cells after 24 hrs by MTT assay in presence of antioxidative stabilizer ascorbic acid; type: functional, cell-based
How it was run: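 HCT116 cells seeded at 5 × 10³ cells/well in complete DMEM and grown 1 day (37 °C, 5% CO₂). Compounds were dissolved in DMSO and diluted to 0.1–50 μM in medium containing ascorbic acid. Viability read by MTT after 24 h; triplicate wells, three independent repeats.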

Huh-7 [21] = assay: Cellular uptake in human HuH7 cells assessed as methyl-quercetin accumulation at 10 uM after 12 hrs by HPLC-mass spectrophotometric analysis; type: ADME, cell-based; conditions: huh-7, 12 h; how it was run: as §4
MCF7 [22] = assay: Cell cycle arrest in human MCF7 cells assessed as decrease in accumulation at G0/G1 phase at 50 uM after 12 hrs by propidium iodide staining based flow cytometric analysis relative to untreated control; type: functional; design: scale not given: the % may be the effect or the level left
MCF7 [23] = assay: Cellular uptake in human MCF7 cells assessed as formation of methylated quercetin in cell lysates at 10 uM after 12 hrs by HPLC-mass spectrophotometric analysis; conditions: mcf7, 12 h
MCF7 [24] = assay: Cellular uptake in human MCF7 cells assessed as formation of quercetin sulphate in cell lysates at 10 uM after 12 hrs by HPLC-mass spectrophotometric analysis; conditions: mcf7, 12 h
MCF7 [25] = assay: Cellular uptake in human MCF7 cells assessed as compound remaining in cell lysates at 10 uM after 12 hr by HPLC-mass spectrophotometric analysis; type: ADME, cell-based, Lysate; conditions: mcf7, 12 h; how it was run: as §4
MCF7 [26] = assay: Cellular uptake in human MCF7 cells assessed as compound remaining in culture media at 10 uM after 1 hr by HPLC-mass spectrophotometric analysis; type: ADME, cell-based; conditions: mcf7, 1 h; how it was run: as §4
MCF7 [27] = assay: Cellular uptake in human MCF7 cells assessed as formation of oxidised quercetin in cell lysates at 10 uM after 12 hrs by HPLC-mass spectrophotometric analysis; conditions: mcf7, 12 h
MCF7 [28] = assay: Cellular uptake in human MCF7 cells assessed as compound remaining in culture media at 10 uM after 12 hrs by HPLC-mass spectrophotometric analysis; type: ADME, cell-based; conditions: mcf7, 12 h; how it was run: as §4
Huh-7 [29] = assay: Cellular uptake in human HuH7 cells assessed as intracellular accumulation at 10 uM after 12 hrs by HPLC-mass spectrophotometric analysis; type: ADME, cell-based; conditions: huh-7, 12 h; how it was run: as §4
MCF7 [30] = assay: Cellular uptake in human MCF7 cells assessed as compound remaining in cell lysates at 10 uM after 1 hr by HPLC-mass spectrophotometric analysis; type: ADME, cell-based, Lysate; conditions: mcf7, 1 h; how it was run: as §4
[31] = Half life in blood of cancer patient at 400 mg/kg, iv by HPLC analysis; type: ADME, organism-based; design: dose 400 mg/kg, route intravenous; conditions: human
[32] = Chemical stability of the compound in water assessed as half life by HPLC analysis; type: physicochemical
MCF7 [33] = assay: Cell cycle arrest in human MCF7 cells assessed as decrease in accumulation at G0/G1 phase at 30 uM after 12 hrs by propidium iodide staining based flow cytometric analysis relative to quercetin; type: functional; design: scale not given: the % may be the effect or the level left
How it was run: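 MCF-7 cells seeded in 35 mm dishes at 10⁵ cells and grown 12 h at 37 °C, 5% CO₂. Treated 12 h with conjugate at 30 μM, quercetin or 1% DMSO control. Propidium iodide staining, flow cytometry, percentage of cells in each phase.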

MCF7 [34] = assay: Cell cycle arrest in human MCF7 cells assessed as increase in accumulation at S phase at 30 uM after 14 hrs by propidium iodide staining based flow cytometric analysis relative to quercetin; type: functional
Huh-7 [35] = assay: Cellular uptake in human HuH7 cells assessed as compound remaining in culture media at 10 uM after 1 hrs by HPLC-mass spectrophotometric analysis; type: ADME, cell-based; conditions: huh-7, 1 h
Huh-7 [36] = assay: Cellular uptake in human HuH7 cells assessed as compound remaining in cell lysate at 10 uM after 1 hr by HPLC-mass spectrophotometric analysis; type: ADME, cell-based; conditions: huh-7, 1 h
MCF7 [37] = assay: Cell cycle arrest in human MCF7 cells assessed as increase in apoptotic cells in sub-G1 phase at 30 uM after 14 hrs by propidium iodide staining based flow cytometric analysis relative to quercetin; type: functional

Row | Compound | Drug uptake (HCT-116 [1]) | half-life [2] [h] | EC50 (HS27) [µM] | Drug uptake (HCT-116 [3]) | half-life [5] [h] | solubility kinetic [7] [µM] | solubility kinetic [8] [µM] | permeability [9] [%] | permeability [10] [%] | EC50 (MCF7 [11]) [µM] | permeability [12] [%] | EC50 (HCT-116 [13]) [µM] | EC50 (DU-145) [µM] | half-life [14] [h] | solubility kinetic [15] [µM] | permeability [16] [%] | Activity (HCT-116 [20]) | Drug uptake (MCF7 [25]) [%] | Drug uptake (MCF7 [26]) [%] | Drug uptake (MCF7 [28]) [%] | also measured
1 | CC(C)(C)C(=O)OCOc1c(-c2ccc(O)c(O)c2)oc2cc(O)cc(O)c2c1=O | Not Active | 52 | > 100 | Not Active | > 72 | 100 (≈ 41.6 µg/mL) | 100 (≈ 41.6 µg/mL) | 74 | 0 | > 100 | 87 | > 100 | > 100 | 20 | > 400 | 0 | – | – | – | – | Drug uptake (HCT-116 [4]): Not Active; Drug uptake (HCT-116 [6]): Not Active
2 | O=c1c(O)c(-c2ccc(O)c(O)c2)oc2cc(O)cc(O)c12 [QUERCETIN] | Active | < 0.5 | > 100 | Not Active | 10 | – | 100 (≈ 30.2 µg/mL) | 8 | 6 | > 100 | 45 | > 100 | > 100 | 7 | – | 16 | inactive | 17 | 5 | 5 | Drug uptake (MCF7 [17]): Active; Activity (MCF7 [18]): 78%; Drug uptake (Huh-7 [19]): < 5%; Drug uptake (Huh-7 [21]): < 5%; Activity (MCF7 [22]): 21%; Drug uptake (MCF7 [23]): Active; Drug uptake (MCF7 [24]): Active; Drug uptake (MCF7 [27]): Active; Drug uptake (Huh-7 [29]): Not Active; Drug uptake (MCF7 [30]): 7%
3 | O=C(O)CNC(=O)Oc1cc(-c2oc3cc(O)cc(O)c3c(=O)c2O)ccc1O [QC-12] | – | 0.8 | – | – | 10 | > 400 | > 400 | 18 | 40 | – | 6 | – | – | 3 | > 400 | 55 | – | – | – | – | half-life [31]: 0.39 h; half-life [32]: 16.9 h
4 | CC(C)(C)C(=O)OCOc1cc(O)c2c(=O)c(O)c(-c3ccc(O)c(O)c3)oc2c1 | Active | 4 | > 100 | Active | > 72 | 50 (≈ 20.8 µg/mL) | 5 (≈ 2.08 µg/mL) | – | – | 20 | – | 36 | 10 | 7 | 200 | – | Active | 4 | 62 | 12 | Activity (MCF7 [33]): 10%; Activity (MCF7 [34]): 120%; Drug uptake (Huh-7 [35]): Active; Drug uptake (Huh-7 [36]): Active; Activity (MCF7 [37]): Active; Drug uptake (MCF7 [30]): 21%
